ChEMBL document CHEMBL4038311, “An Ursolic Acid Derived Small Molecule Triggers Cancer Cell Death through Hyperstimulation of Macropinocytosis” (J Med Chem, 2017)
Active and inactive are the calls of the source. No cut-off for these calls is given here.

Key:
HT-1080 [1] = experiment: Anticancer activity against human HT1080 cells assessed as cell viability at 20 uM after 48 hrs by CCK8 assay relative to control; assay type: functional; conditions: HT-1080, 48 h, read-out: Activity
In short: (§1)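 Cells (5000/well, pre-incubated overnight) exposed to 20 µM for 48 h. CCK-8 absorbance read at 450 nm. Viability given as percent of vehicle (DMSO) control, mean ± SD. Six parallel wells per condition, at least three independent repeats.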

HeLa [2] = experiment: Anticancer activity against human HeLa cells assessed as vacuole formation at 20 uM after 24 hrs by phase contrast microscopic analysis; assay type: functional, cell-based
HepG2 [3] = experiment: Anticancer activity against human HepG2 cells assessed as vacuole formation at 20 uM after 24 hrs by phase contrast microscopic analysis; assay type: functional, cell-based
HT-1080 [4] = experiment: Anticancer activity against human HT1080 cells assessed as vacuole formation at 20 uM after 24 hrs by phase contrast microscopic analysis; assay type: functional, cell-based
MCF7 [5] = experiment: Anticancer activity against human MCF7 cells assessed as vacuole formation at 20 uM after 24 hrs by phase contrast microscopic analysis; assay type: functional, cell-based
SK-N-MC [6] = experiment: Anticancer activity against human SK-N-MC cells assessed as vacuole formation at 20 uM after 24 hrs by phase contrast microscopic analysis; assay type: functional, cell-based
HeLa [7] = experiment: Anticancer activity against human HeLa cells assessed as cell viability at 20 uM after 48 hrs by CCK8 assay relative to control; assay type: functional; conditions: read-out: Activity; in short: as §1
HepG2 [8] = experiment: Anticancer activity against human HepG2 cells assessed as cell viability at 20 uM after 48 hrs by CCK8 assay relative to control; assay type: functional; conditions: HepG2, 48 h, read-out: Activity; in short: as §1
MCF7 [9] = experiment: Anticancer activity against human MCF7 cells assessed as cell viability at 20 uM after 48 hrs by CCK8 assay relative to control; assay type: functional; conditions: MCF7, 48 h, read-out: Activity; in short: as §1
SK-N-MC [10] = experiment: Anticancer activity against human SK-N-MC cells assessed as cell viability at 20 uM after 48 hrs by CCK8 assay relative to control; assay type: functional; conditions: read-out: Activity; in short: as §1
HeLa [11] = experiment: Anticancer activity against human HeLa cells assessed as decrease in cell viability at 100 nM preincubated cells with Z-VAD-FMK for 1 hr followed by compound addition measured after 48 hrs by CCK8 assay; assay type: functional, cell-based
HeLa [12] = experiment: Induction of apoptosis in human HeLa cells assessed as increase in cleaved caspase-3 levels at 100 nM after 24 to 48 hrs by Western blot analysis; assay type: functional, cell-based
HeLa [13] = experiment: Induction of apoptosis in human HeLa cells assessed as increase in cleaved PARP1 levels at 100 nM after 24 to 48 hrs by Western blot analysis; assay type: functional, cell-based

Structure (SMILES)	viability at 20 µM (HT-1080 [1]) [%]	Activity (HeLa [2])	Activity (HepG2 [3])	Activity (HT-1080 [4])	Activity (MCF7 [5])	Activity (SK-N-MC [6])	viability at 20 µM (HeLa [7]) [%]	viability at 20 µM (HepG2 [8]) [%]	viability at 20 µM (MCF7 [9]) [%]	viability at 20 µM (SK-N-MC [10]) [%]	Activity (HeLa [11])	Activity (HeLa [12])	Activity (HeLa [13])
C[C@H]1[C@H](C)CC[C@]2(C(=O)O)CC[C@]3(C)C(=CC[C@@H]4[C@@]5(C)Cc6cnn(C7CCCC7)c6C(C)(C)[C@@H]5CC[C@]43C)[C@H]12	27.9	Active	Active	Active	Active	Active	30.8	44.6	36.2	31.4			
C[C@H]1[C@H](C)CC[C@]2(C(=O)O)CC[C@]3(C)C(=CC[C@@H]4[C@@]5(C)Cc6cnn(CC7CC7)c6C(C)(C)[C@@H]5CC[C@]43C)[C@H]12	23.5	inactive	inactive	inactive	inactive	inactive	19.9	33.9	33.4	33.9			
C[C@H]1[C@H](C)CC[C@]2(C(=O)O)CC[C@]3(C)C(=CC[C@@H]4[C@@]5(C)Cc6cnn(-c7cccc(F)c7)c6C(C)(C)[C@@H]5CC[C@]43C)[C@H]12	33.5	inactive	inactive	inactive	inactive	inactive	33.3	29.5	46.6	24.6			
C[C@H]1[C@H](C)CC[C@]2(C(=O)O)CC[C@]3(C)C(=CC[C@@H]4[C@@]5(C)Cc6cnn(-c7ccc(F)cc7)c6C(C)(C)[C@@H]5CC[C@]43C)[C@H]12	27.3	Active	Active	Active	Active	Active	24.4	58.6	34.3	39.4			
C[C@H]1[C@H](C)CC[C@]2(C(=O)O)CC[C@]3(C)C(=CC[C@@H]4[C@@]5(C)Cc6cnn(C)c6C(C)(C)[C@@H]5CC[C@]43C)[C@H]12	35.8	Active	Active	Active	Active	Active	44.9	46	47.6	67.4			
C[C@H]1[C@H](C)CC[C@]2(C(=O)O)CC[C@]3(C)C(=CC[C@@H]4[C@@]5(C)CC[C@H](O)C(C)(C)[C@@H]5CC[C@]43C)[C@H]12 [URSOLIC ACID]	39.4	inactive	inactive	inactive	inactive	inactive	43.3	34.1	57.6	67.2			
CCOC(=O)Cn1ncc2c1C(C)(C)[C@@H]1CC[C@]3(C)[C@H](CC=C4[C@@H]5[C@@H](C)[C@H](C)CC[C@]5(C(=O)O)CC[C@]43C)[C@@]1(C)C2	55.2	inactive	inactive	inactive	inactive	inactive	44.2	43.7	28.9	66.6			
C[C@H]1[C@H](C)CC[C@]2(C(=O)O)CC[C@]3(C)C(=CC[C@@H]4[C@@]5(C)Cc6cnn(CCO)c6C(C)(C)[C@@H]5CC[C@]43C)[C@H]12	39	inactive	inactive	inactive	inactive	inactive	47	57	40.5	63.3			
CC(=O)O[C@H]1C(=O)[C@@]2(C)[C@H]([C@H](OC(=O)c3ccccc3)[C@]3(O)C[C@H](OC(=O)[C@H](O)[C@@H](NC(=O)c4ccccc4)c4ccccc4)C(C)=C1C3(C)C)[C@]1(OC(C)=O)CO[C@@H]1C[C@@H]2O											inactive	Active	Active
C[C@H]1[C@H](C)CC[C@]2(C(=O)O)CC[C@]3(C)C(=CC[C@@H]4[C@@]5(C)Cc6c(C(F)(F)F)nn(C)c6C(C)(C)[C@@H]5CC[C@]43C)[C@H]12	35.8	Active	Active	Active	Active	Active	44.9	46	47.6	67.4			
C[C@H]1[C@H](C)CC[C@]2(C(=O)O)CC[C@]3(C)C(=CC[C@@H]4[C@@]5(C)Cc6cnn(-c7ccncc7)c6C(C)(C)[C@@H]5CC[C@]43C)[C@H]12	30.9	inactive	inactive	inactive	inactive	inactive	54.2	56.8	39.7	79.9			
C[C@H]1[C@H](C)CC[C@]2(C(=O)O)CC[C@]3(C)C(=CC[C@@H]4[C@@]5(C)Cc6cnn(-c7cccc(C#N)c7)c6C(C)(C)[C@@H]5CC[C@]43C)[C@H]12	37.5	Active	Active	Active	Active	Active	37.3	29.3	28.1	31			
C[C@H]1[C@H](C)CC[C@]2(C(=O)O)CC[C@]3(C)C(=CC[C@@H]4[C@@]5(C)Cc6cnn(-c7ccccc7)c6C(C)(C)[C@@H]5CC[C@]43C)[C@H]12	38.7	inactive	inactive	inactive	inactive	inactive	40.9	60.1	46.5	57.4			
